Assay results from ChEMBL document CHEMBL2046300, “A laccase-catalysed one-pot synthesis of aminonaphthoquinones and their anticancer activity” (2012).

How the values were obtained:
Assay type in all cases: functional
UACC-62 = test: Antiproliferative activity against human UACC62 cells after 48 hrs by SRB assay; conditions: UACC-62, 48 h; for CC50: read-out: LC50 (the source's name)
Procedure, shortened: (§1)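 Cells kept as monolayers in RPMI with 5% FBS, 2 mM L-glutamine and 50 μg/mL gentamicin (37 °C, 5% CO2), used at passages 3–19. They were plated at 7–10 000 cells/well for 24 h, with a T0 plate TCA-fixed at drug addition. Compounds in DMSO, diluted in medium, at 5 concentrations (0.01–100 μM) for 48 h, duplicate. SRB read at 540 nm; net % growth gave GI50, TGI, LC50.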

MCF7 = test: Antiproliferative activity against human MCF7 cells after 48 hrs by SRB assay; conditions: MCF7, 48 h; for CC50: read-out: LC50 (the source's name); procedure, shortened: as §1
TK-10 = test: Antiproliferative activity against human TK10 cells after 48 hrs by SRB assay; conditions: TK-10, 48 h; for CC50: read-out: LC50 (the source's name); procedure, shortened: as §1
HeLa = test: Antiproliferative activity against human HeLa cells after 48 hrs by SRB assay; conditions: for CC50: read-out: LC50 (the source's name)

SMILES | GI50 (UACC-62) [µM] | TGI (UACC-62) [µM] | CC50 (UACC-62) [µM] | GI50 (MCF7) [µM] | TGI (MCF7) [µM] | CC50 (MCF7) [µM] | GI50 (TK-10) [µM] | CC50 (TK-10) [µM] | GI50 (HeLa) [µM] | TGI (HeLa) [µM] | CC50 (HeLa) [µM] | TGI (TK-10) [µM]
O=C(O)C1=C(Nc2ccccc2)C(=O)c2ccccc2C1=O | 6.66 | 30.7 | 73.1 | 42.6 | > 100 | > 100 | 74.1 | > 100 | 49.2 | 97.2 | > 100 | 
O=C(O)C1=C(Nc2ccccc2Cl)C(=O)c2ccccc2C1=O | 31 | 65.8 | > 100 | 63.5 | > 100 | > 100 | 80.7 | > 100 | 28 | 60.3 | 90.2 | > 100
COc1cc([C@@H]2c3cc4c(cc3[C@@H](O[C@@H]3O[C@@H]5CO[C@@H](C)O[C@H]5[C@H](O)[C@H]3O)[C@H]3COC(=O)[C@H]23)OCO4)cc(OC)c1O [ETOPOSIDE] | 0.89 | 52.7 | > 100 | 0.56 | > 100 | > 100 | 7.19 | > 100 | 3.56 | 40.2 | 87.5 | 49.7
N#Cc1cccc(NC2=C(C(=O)O)C(=O)c3ccccc3C2=O)c1 | 3.99 | 7.17 | 19.3 | 15.1 | 53.8 | 92.4 | 23.7 | > 100 | 16 | 49.1 | 82.3 | 76.2
O=C(O)C1=C(Nc2ccccc2F)C(=O)c2ccccc2C1=O | 5.67 | 23.3 | 65.4 | 9.84 | 50.8 | 92.2 | 36.9 | > 100 | 47.5 | 97 | > 100 | > 100
CC(C)c1ccc(NC2=C(C(=O)O)C(=O)c3ccccc3C2=O)cc1 | 5.19 | 10.8 | 58.1 | 37.7 | > 100 | > 100 | 8.38 | > 100 | 38.3 | 73 | > 100 | 63.6
O=C(O)C1=C(Nc2ccc(Cl)cc2F)C(=O)c2ccccc2C1=O | 4.17 | 7.94 | 40.4 | 21.4 | 54.9 | 88.5 | 13.4 | > 100 | 25.2 | 55.5 | 85.9 | 93.3
O=C(O)C1=C(Nc2ccc(Cl)cc2)C(=O)c2ccccc2C1=O | 3.98 | 7.83 | 55.1 | 17.2 | 55.1 | 93 | 13 | > 100 | 24.8 | 55.4 | 86.1 | 79
O=C(O)C1=C(Nc2ccc(F)cc2)C(=O)c2ccccc2C1=O | 7.54 | 35 | 72.1 | 38.1 | 98.9 | > 100 | 46.6 | > 100 | 36.2 | 67.3 | 98.4 | > 100
O=C(O)C1=C(Nc2cccc(Cl)c2)C(=O)c2ccccc2C1=O | 17 | 49.1 | 81.2 | 43.2 | > 100 | > 100 | 35.9 | > 100 | 37.3 | 70.7 | > 100 | > 100
O=C(O)C1=C(Nc2ccc(CCO)cc2)C(=O)c2ccccc2C1=O | 7.17 | 35.3 | 72 | 54.9 | > 100 | > 100 | 91.1 | > 100 | 72.5 | > 100 | > 100 | > 100
O=C(O)C1=C(Nc2cccc(F)c2)C(=O)c2ccccc2C1=O | 5.28 | 13.7 | 59.4 | 9.08 | 48.4 | 91 | 24.7 | > 100 | 28 | 60.3 | 92.5 | > 100
